# Measured values gathered from unrelated publications.
# Compare with care: the assays were run in different laboratories.
# RET: Proto-oncogene tyrosine-protein kinase receptor Ret (RET, Homo sapiens, UniProt P07949)
# RET M918T: Proto-oncogene tyrosine-protein kinase receptor Ret (RET, Homo sapiens, UniProt P07949, M918T)
# RET V804L: Proto-oncogene tyrosine-protein kinase receptor Ret (RET, Homo sapiens, UniProt P07949, V804L)
# RET V804M: Proto-oncogene tyrosine-protein kinase receptor Ret (RET, Homo sapiens, UniProt P07949, V804M)
SMILES,target,test,setting,remaining binding [%]
c1cncc(-c2cccc(Nc3nccc(NC4CCCCC4)n3)c2)c1,RET,"binding, competition with immobilised ligand",10 µM,14
Cc1cnc(Nc2ccc(C(=O)N3CCC(N4CCCC4)CC3)cc2)nc1-c1cc2ccccc2s1,RET M918T,"binding, competition with immobilised ligand",1 µM,5.2
CC(C)CC(=O)N1CCc2nc(-c3ccc(Br)cc3)nc(N(C)Cc3ccccc3)c2C1,RET,"cell-free assay, competition with immobilised ligand",0.1 µM,68
COc1cnc(Nc2cccc(S(N)(=O)=O)c2)nc1N1CCN(c2ccccc2)C(=O)C1,RET V804L,"binding, competition with immobilised ligand",1 µM,98
C[C@@H](c1ccc(-n2cnc3c(N)ncnc32)cc1)N1CCc2nn(C)c(Cc3ccccc3)c2C1=O,RET V804M,"binding, competition with immobilised ligand",0.1 µM,80
O=C(c1ccc(Nc2ncc(Cl)c(-c3cc4ccccc4s3)n2)cc1)N1CCC(N2CCCC2)CC1,RET V804L,"binding, competition with immobilised ligand",1 µM,23
Nc1ncc2c(n1)-c1c([nH]c3ccc(C#CC4CC4)cc13)CCCC2,RET,"binding, competition with immobilised ligand",1 µM,91
O=C(Nc1cnc(Oc2ccc(F)cc2)nc1)N1CCc2ncccc2[C@@H]1c1ccc(F)cc1,RET M918T,"cell-free assay, competition with immobilised ligand",1 µM,95
N#Cc1ccccc1CSc1nnc2c(n1)[nH]c1ccccc12,RET,"binding, competition with immobilised ligand",10 µM,89
CN1CCN(c2ccc(Nc3nccc(-c4cccc([N+](=O)[O-])c4)n3)cc2C(F)(F)F)CC1,RET V804M,binding,10 µM,49
O=C(c1ccc(Nc2ncc(Cl)c(-c3ccc(Cl)s3)n2)cc1)N1CCC(N2CCCC2)CC1,RET,"binding, competition with immobilised ligand",1 µM,15
CC1CCCN1c1nccc(-c2cnn3ncccc23)n1 (centres unmarked),RET V804M,binding,1 µM,100
O=C(NCCCN1CCOCC1)c1ccc(Nc2nccc(-c3cc4ccccc4s3)n2)cc1,RET V804M,"binding, competition with immobilised ligand",1 µM,81
CCCCN(CCCC)C(=O)CN1C[C@@H](c2cc(OC)c3c(c2)OCO3)[C@H](C(=O)O)[C@H]1CC(C)(C)CCC,RET V804L,"cell-free assay, competition with immobilised ligand",1 µM,100
CCN1CCN(Cc2ccc(C(=O)Nc3ccc(C)c(Oc4ccc5c(c4)CC(=O)N5)c3)cc2C(F)(F)F)CC1,RET M918T,"binding, competition with immobilised ligand",1 µM,40
O=C(Nc1cccnn1)N1CCC(=Cc2cccc(Oc3ccc(C(F)(F)F)cn3)c2)CC1,RET,"cell-free assay, competition with immobilised ligand",1 µM,100
CNC(=O)[C@@H]1CC[C@@H](n2c(-c3ccc4cnccc4c3)nc3ccc(C(=O)NCc4cccc(C(N)=O)c4)cc32)C1,RET,"binding, competition with immobilised ligand",1 µM,96
CN(c1nccc(-c2cnn3ncccc23)n1)C1CC1,RET,binding,1 µM,84
CN1CCN(c2ccc(Nc3nccc(-c4ccccc4)n3)cc2C(F)(F)F)CC1,RET M918T,binding,10 µM,27
CS(=O)(=O)NCC[C@H](NC(=O)c1cncc2c1cnn2-c1ccc(F)cc1)c1ccnc(S(C)(=O)=O)c1,RET,"cell-free assay, competition with immobilised ligand",1 µM,91
COc1ncc2cc3ccccc3nc2c1C#N,RET M918T,"cell-free assay, competition with immobilised ligand",5 µM,96
N[C@@H]1CCN(c2nccc(-c3cnn4ncccc34)n2)C1,RET,binding,1 µM,100
O=C(NCC1CCOCC1)c1n[nH]cc1NC(=O)c1c(F)cccc1F,RET,"binding, competition with immobilised ligand",1 µM,98
CN(C)C(=O)Cn1cc(-c2nc([C@@](C)(c3ccc(-c4cnc(N)nc4)cc3)C3CC3)no2)cn1,RET V804L,"cell-free assay, competition with immobilised ligand",1 µM,93
O=C(Nc1c[nH]nc1C(=O)NC1CCNCC1)c1cc(F)cc(F)c1,RET V804L,"binding, competition with immobilised ligand",1 µM,100
CN(CCCC(F)(F)F)c1nccc(-c2cnn3ncccc23)n1,RET,binding,1 µM,86
O=C(NCCCN1CCOCC1)c1ccc(Nc2ncc(Cl)c(-c3ccc(Cl)s3)n2)cc1,RET,"binding, competition with immobilised ligand",1 µM,24
CC(C)(C)c1ccc(-c2nc(CBr)nn2-c2cccc(O)c2)cc1,RET,"cell-free assay, competition with immobilised ligand",10 µM,93
COc1cnc(Nc2cccc(S(N)(=O)=O)c2)nc1N1CCN(c2ccccc2)CC1,RET M918T,"binding, competition with immobilised ligand",1 µM,49
F[C@@H]1CCN(c2nccc(-c3cnn4ncccc34)n2)C1,RET,binding,1 µM,92
C[C@@H]1CN(c2cc(-c3nn(C)c4ccc(OC5(C)CC5)cc34)ncn2)C[C@H](C)O1,RET V804L,"cell-free assay, competition with immobilised ligand",1 µM,72
C=CC(=O)N1CCC(C(=O)NCC(=O)N2CCN(c3nc(-c4cnc(N)nc4C(F)F)nc(N4CCOCC4)n3)CC2)CC1,RET V804L,"binding, competition with immobilised ligand",1 µM,100
Cc1cnn2ncc(-c3ccnc(N(C)C)n3)c2c1,RET M918T,binding,1 µM,100
C[C@@H]1CN(c2ccc3ncc(-c4ccc5[nH]nc(C6CC6)c5c4)n3n2)C[C@H](C)O1,RET,"binding, competition with immobilised ligand",0.5 µM,61
C[C@@H]1CCN(c2nccc(-c3cnn4ncccc34)n2)C1,RET,binding,1 µM,70
CNC(=O)c1ccc(Nc2ncc(C(F)(F)F)c(NCc3nccnc3N(C)S(C)(=O)=O)n2)cc1,RET V804M,"cell-free assay, competition with immobilised ligand",0.1 µM,30
c1cnn2ncc(-c3ccnc(N4CCC45COC5)n3)c2c1,RET,binding,1 µM,97
O=C(c1ccc(Nc2nccc(-c3cc4ccccc4s3)n2)cc1)N1CCC(N2CCCC2)CC1,RET V804M,"binding, competition with immobilised ligand",1 µM,99
